# Measurements published in ChEMBL document CHEMBL3612021, “Structure-kinetics relationships of Capadenoson derivatives as adenosine A1 receptor agonists” (Eur J Med Chem, 2015).
# Key:
# [1] = target: T1, Adenosine receptor A1 (Homo sapiens) (UniProt P30542); experiment: Displacement of [3H]DPCPX from human adenosine A1 receptor expressed in CHO cell membranes assessed as kinetic rate index by measuring ratio of binding at earlier and later time points by competition association assay
# T1 sequence (whole entry): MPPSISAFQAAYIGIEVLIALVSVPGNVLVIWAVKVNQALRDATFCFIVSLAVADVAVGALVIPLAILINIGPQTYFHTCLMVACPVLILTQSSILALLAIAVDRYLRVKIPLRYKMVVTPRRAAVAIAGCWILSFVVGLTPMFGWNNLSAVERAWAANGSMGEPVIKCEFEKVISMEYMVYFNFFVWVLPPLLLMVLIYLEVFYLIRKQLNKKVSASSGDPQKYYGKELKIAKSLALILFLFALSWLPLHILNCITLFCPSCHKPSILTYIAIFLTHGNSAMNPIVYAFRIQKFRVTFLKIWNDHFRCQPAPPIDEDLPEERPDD
# In short: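 Dual-point competition association assay with [3H]DPCPX on CHO membranes stably expressing hA1. Specific binding is read at two time points in the presence of the test ligand. KRI is the ratio of binding at the earlier to the later time point (n = 2; both values reported).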
# [2] = target: T1, Adenosine receptor A1 (Homo sapiens); experiment: Displacement of [3H]DPCPX from human adenosine A1 receptor expressed in CHO cell membranes assessed as association rate constant by competition association assay
# In short: (§1)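 Competition association assay on CHO cell membranes stably expressing hA1, with [3H]DPCPX as tracer. kon and koff come from these association curves (n ≥ 3, ± SEM). Residence time is shown alongside koff and corresponds to 1/koff in minutes.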
# [3] = target: T1, Adenosine receptor A1 (Homo sapiens); experiment: Displacement of [3H]DPCPX from human adenosine A1 receptor expressed in CHO cell membranes assessed as dissociation rate constant by competition association assay; in short: as §1
# [4] = target: T1, Adenosine receptor A1 (Homo sapiens); experiment: Displacement of [3H]DPCPX from human adenosine A1 receptor expressed in CHO cell membranes assessed as residence time by competition association assay; in short: as §1
# [5] = target: T1, Adenosine receptor A1 (Homo sapiens); experiment: Displacement of [3H]DPCPX from human adenosine A1 receptor expressed in CHO cell membranes at 1 uM by competition association assay
Compound,Ratio [1],K [2],K [3] [min⁻¹],TIME [4] [h],inhibition [5] [%]
N#Cc1c(N)nc(SCc2csc(-c3ccc(Cl)cc3)n2)c(C#N)c1-c1ccc2c(c1)OCO2,2,2.4 ×10⁶ /M/min,0.016,1.04,> 80
COc1ccc(-c2c(C#N)c(N)nc(SCc3csc(-c4ccc(Br)cn4)n3)c2C#N)cc1,1.71,1.4 ×10⁶ /M/min,0.03,0.555,> 80
COc1ccc(-c2c(C#N)c(N)nc(SCc3csc(-c4ccc(F)cc4)n3)c2C#N)cc1,1.56,4.6 ×10⁶ /M/min,0.033,0.505,–
COc1ccc(-c2c(C#N)c(N)nc(SCc3csc(-c4cccc(Cl)c4)n3)c2C#N)cc1,1.6,7.7 ×10⁵ /M/min,0.025,0.667,> 80
N#Cc1c(N)nc(SCc2csc(-c3ccc(Cl)cc3)n2)c(C#N)c1-c1ccc(O)cc1,2.07,4.3 ×10⁶ /M/min,0.028,0.595,> 80
COc1ccc(-c2c(C#N)c(N)nc(SCc3csc(-c4ccc(I)cc4)n3)c2C#N)cc1,2.07,1.6 ×10⁶ /M/min,0.011,1.51,> 80
N#Cc1c(N)nc(SCc2csc(-c3cccc(F)c3)n2)c(C#N)c1-c1ccc(O)cc1,–,–,–,–,> 80
N#Cc1c(N)nc(SCc2csc(-c3ccc(Cl)c(Cl)c3)n2)nc1-c1ccc2c(c1)OCO2,–,–,–,–,> 80
COc1ccc(-c2nc(CSc3nc(N)c(C#N)c(-c4ccc(O)cc4)c3C#N)cs2)cc1,–,–,–,–,> 80
COc1ccc(-c2c(C#N)c(N)nc(SCc3csc(-c4ccc(Br)cc4)n3)c2C#N)cc1,1.55,2.4 ×10⁶ /M/min,0.02,0.833,> 80
COc1ccc(-c2nc(CSc3nc(N)c(C#N)c(-c4ccc(OC)cc4)c3C#N)cs2)cc1,1.22,–,–,–,–
COc1ccc(-c2c(C#N)c(N)nc(SCc3coc(-c4ccc(Cl)cc4)n3)c2C#N)cc1,–,–,–,–,> 80
COc1ccc(-c2nc(CSc3nc(N)c(C#N)c(-c4ccc5c(c4)OCO5)n3)cs2)cc1,–,–,–,–,> 80
N#Cc1c(N)nc(SCc2csc(-c3ccc4c(c3)OCO4)n2)nc1-c1ccc2c(c1)OCO2,–,–,–,–,> 80
N#Cc1c(N)nc(SCc2csc(-c3cccc(Cl)c3)n2)c(C#N)c1-c1ccc(O)cc1,–,–,–,–,> 80
CC(=O)Nc1ccc(-c2nc(SCc3cccc(CCC(=O)N4CCN(C)CC4)n3)nc(N)c2C#N)cc1,–,–,–,–,< 80
N#Cc1c(N)nc(SCc2csc(-c3ccccc3F)n2)nc1-c1ccc2c(c1)OCO2,–,–,–,–,> 80
CCCCNc1nc(SCc2csc(-c3ccc(Cl)cc3)n2)nc(-c2ccc3c(c2)OCO3)c1C#N,–,–,–,–,< 80
N#Cc1c(N)nc(SCc2csc(-c3ccccc3Cl)n2)nc1-c1ccc2c(c1)OCO2,–,–,–,–,> 80
N#Cc1c(N)nc(SCc2csc(-c3ccc(Cl)cc3)n2)nc1-c1ccc(OC(F)(F)F)cc1,–,–,–,–,> 80
N#Cc1c(N)nc(SCc2nc(-c3ccc(Cl)cc3)sc2Br)c(C#N)c1-c1ccc2c(c1)OCO2,–,–,–,–,> 80
N#Cc1c(N)nc(SCc2csc(-c3ccccc3F)n2)c(C#N)c1-c1ccc(O)cc1,–,–,–,–,> 80
N#Cc1c(N)nc(SCc2csc(-c3ccc(Cl)cc3)n2)nc1-c1ccc(O)cc1,–,–,–,–,> 80
N#Cc1c(N)nc(SCc2csc(-c3ccccc3Cl)n2)c(C#N)c1-c1ccc(O)cc1,–,–,–,–,> 80
CC(=O)Nc1ccc(-c2nc(SCc3cccc(CCC(=O)N4CCN(CCN(C(C)C)C(C)C)CC4)n3)nc(N)c2C#N)cc1,–,–,–,–,< 80
COc1ccc(-c2c(C#N)c(N)nc(SCc3csc(-c4ccc(Cl)cn4)n3)c2C#N)cc1,1.64,3.4 ×10⁶ /M/min,0.035,0.477,> 80
N#Cc1c(N)nc(SCc2csc(-c3ccc(F)cc3)n2)c(C#N)c1-c1ccc(O)cc1,–,–,–,–,> 80

Compound,Ratio [1],K [2],K [3] [min⁻¹],TIME [4] [h],inhibition [5] [%]
N#Cc1c(N)nc(SCc2cscn2)nc1-c1ccc2c(c1)OCO2,–,–,–,–,> 80
N#Cc1c(N)nc(SCc2csc(-c3ccccc3)n2)nc1-c1ccc2c(c1)OCO2,–,–,–,–,> 80
CC(C)CCNc1nc(SCc2csc(-c3ccc(Cl)cc3)n2)nc(-c2ccc3c(c2)OCO3)c1C#N,–,–,–,–,< 80
COc1ccc(-c2c(C#N)c(N)nc(SCc3csc(-c4ccc(C)cc4)n3)c2C#N)cc1,1.25,–,–,–,> 80
CC(=O)Nc1ccc(-c2nc(SCc3cccc(CCC(=O)N4CCN(CCN5CCCC5)CC4)n3)nc(N)c2C#N)cc1,–,–,–,–,< 80
CNc1nc(SCc2csc(-c3ccc(Cl)cc3)n2)cc(-c2ccc3c(c2)OCO3)c1C#N,–,–,–,–,> 80
Cc1ccc(-c2nc(CSc3nc(N)c(C#N)c(-c4ccc(O)cc4)c3C#N)cs2)cc1,–,–,–,–,> 80
N#Cc1c(-c2ccc3c(c2)OCO3)cc(SCc2csc(-c3ccc(Cl)cc3)n2)nc1NC1CC1,–,–,–,–,> 80
C#CCNc1nc(SCc2csc(-c3ccc(Cl)cc3)n2)cc(-c2ccc3c(c2)OCO3)c1C#N,–,–,–,–,> 80
N#Cc1c(NCC(c2ccccc2)c2ccccc2)nc(SCc2csc(-c3ccc(Cl)cc3)n2)nc1-c1ccc2c(c1)OCO2,–,–,–,–,< 80
CC(C)Nc1nc(SCc2csc(-c3ccc(Cl)cc3)n2)nc(-c2ccc3c(c2)OCO3)c1C#N,–,–,–,–,< 80
CN(C)CCNc1nc(SCc2csc(-c3ccc(Cl)cc3)n2)nc(-c2ccc3c(c2)OCO3)c1C#N,–,–,–,–,< 80
N#Cc1c(N)nc(SCc2csc(-c3ccc(Cl)cc3)n2)nc1-c1ccccc1,–,–,–,–,> 80
N#Cc1c(N)nc(SCc2ccccc2[N+](=O)[O-])nc1-c1ccccc1,–,–,–,–,> 80
CC(=O)Nc1ccc(-c2nc(SCc3cccc(CCC(=O)N4CCN(CCCCN5CCC(C)CC5)CC4)n3)nc(N)c2C#N)cc1,–,–,–,–,< 80
N#Cc1c(N)nc(SCc2csc(-c3ccc(Cl)c(Cl)c3)n2)c(C#N)c1-c1ccc(O)cc1,–,–,–,–,> 80
COc1ccc(-c2c(C#N)c(N)nc(SCc3csc(-c4ccccc4Cl)n3)c2C#N)cc1,1.53,9.4 ×10⁵ /M/min,0.024,0.695,> 80
CCOc1ccc(-c2nc(SCc3csc(-c4ccc(Cl)cc4)n3)nc(N)c2C#N)cc1,–,–,–,–,< 80
N#Cc1c(N)nc(SCc2csc(C3CCCCC3)n2)nc1-c1ccc2c(c1)OCO2,–,–,–,–,> 80
COc1ccc(-c2nc(SCc3csc(-c4ccc(Cl)cc4)n3)nc(N)c2C#N)cc1,–,–,–,–,< 80
COc1ccc(-c2c(C#N)c(N)nc(SCc3nc(-c4ccc(Cl)cc4)sc3Cl)c2C#N)cc1,1.79,1.4 ×10⁶ /M/min,0.028,0.595,–
N#Cc1c(N)nc(SCc2csc(-c3ccc(Br)cc3)n2)nc1-c1ccc2c(c1)OCO2,–,–,–,–,> 80
N#Cc1c(N)nc(SCc2csc(-c3cccc(F)c3)n2)nc1-c1ccc2c(c1)OCO2,–,–,–,–,> 80
COc1ccc(-c2c(C#N)c(N)nc(SCc3csc(-c4ccc(Cl)c(Cl)c4)n3)c2C#N)cc1,2.35,1.1 ×10⁶ /M/min,0.019,0.877,–
CC(=O)Nc1ccc(-c2nc(SCc3csc(-c4ccc(Cl)cc4)n3)nc(N)c2C#N)cc1,–,–,–,–,> 80
COc1ccc(-c2c(C#N)c(N)nc(SCc3csc(-c4cccc(F)c4)n3)c2C#N)cc1,–,–,–,–,> 80
